Publication PMC7034990 (Science Advances, 2020)

What was measured:
[1] = system: F508del-CFTR CFBE41o− cells; assay: Western blot of F508del-CFTR maturation in CFBE41o− cells; type: cell-based; conditions: 24 hours
Outline: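 Confluent CFBE41o− cells expressing F508del-CFTR were treated with test compounds or DMSO. They were lysed in RIPA with protease inhibitors and cleared at 15,300g, 4°C, 10 min. Lysates were run on SDS-PAGE and immunoblotted with mouse monoclonal anti-CFTR. Immature core-glycosylated band B runs near 150 kDa. Bands were quantified as regions of interest and normalised to GAPDH.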

[2] = system: F508del/F508del cultured bronchial epithelia; assay: Apical fluid pH measurement on CF bronchial epithelia; type: cell-based, human; conditions: 24 hours
Outline: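 CF bronchial epithelia at air-liquid interface were treated 24 h with correctors or DMSO vehicle. The apical side then received 75 μl low-buffer modified PBS (pH 7.35) containing 100 μM CPT-cAMP and 1 μM VX-770, for 3 h at 37°C, 5% CO2. The recovered fluid was mixed with SNARF-1 (final 0.1 mg/ml), excited at 544 nm, and the 590/640 nm emission ratio converted to pH by calibration curve.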

[3] = target: T1, F508del-CFTR in CFBE41o− cells (Homo sapiens, UniProt P13569, DEL508-508); assay: F508del-CFTR half-life after cycloheximide block of protein synthesis; type: cell-based; conditions: 24 hours of treatment then cycloheximide, ARN23765 1 nM, VX-809 1 μM
[4] = target: T1, F508del-CFTR in CFBE41o− cells; assay: Thermoaggregation assay of mutant CFTR in cell lysates; type: cell-based; conditions: lysates heat-denatured at 28° to 70°C; ARN23765 1 nM, VX-809 1 μM
Outline: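 F508del-CFTR CFBE41o− cells were treated 24 h; wild-type CFTR CFBE41o− cells were run in parallel. Confluent cells received cycloheximide (150 μg/ml) for 2 h, were lysed in RIPA on ice and cleared at 15,000g, 10 min, 4°C. Lysate (50 μg) was heated 15 min at 28–70°C. Aggregates were removed at 15,000g, 15 min, 4°C; soluble CFTR was immunoblotted and normalised to HSP90AB1.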

[5] = system: CFBE41o− cells; assay: Cell viability panel; type: cell-based; conditions: 24 hr, positive controls celastrol or cytochalasin D
Outline: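 CFBE41o− cells. Proliferation: 5000 cells/well; after 24 h, test compound at several concentrations or DMSO; tracked 24 h by high-content imaging. MTT: 50,000 cells/well; treated 24 h after plating; next day MTT 0.5 mg/ml final, 3 h at 37°C; absorbance at 560 nm. Cell death: 50,000 cells/well, treated 24 h, then Hoechst 33342 plus propidium iodide stain and high-content imaging.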

[6] = system: F508del-CFTR CFBE41o− cells; assay: HS-YFP assay in CFBE41o− cells expressing F508del-CFTR; type: cell-based

CN(C(=O)c1cccc(-n2nc(C(F)(F)F)c3c2[C@@H](Oc2ccc(C(=O)O)cc2)CCC3)c1)c1ccc2c(c1)OC(F)(F)O2 [ARN23765]
F508del-CFTR maturation, band C [1]: at low concentrations was also observed
pH of the apical fluid, combination of ARN23765 and 4172 ([2]; ARN23765 10 nM plus 4172 10 μM): further increased pH to a level significantly higher than that measured with each corrector alone
pH of the apical fluid, single corrector ([2]; ARN23765 10 nM, 4172 10 μM, versus control-treated cells): significant increase in pH
increase of half-life of mature CFTR (band C) [3]: threefold
resistance to thermoaggregation of mature CFTR [4]: significantly increased the resistance to thermoaggregation of mature CFTR
effect on cell viability [5]: did not impair cell proliferation nor caused cell toxicity
F508del-CFTR activity (QR) of the ARN23765/VX-809 combination ([6]; CFBE41o− cells, VX-809 1 μM, ARN23765 10 nM, or both): no additive effect
EC50 ([6]; Homo sapiens, CFBE41o-, 24 h): 0.4 nM
